≈ marks a conversion by molar mass, not a printed value.
Legend:
Format in all cases: functional, organism-based
Fusarium culmorum = test: Antifungal activity against Fusarium culmorum by Almar blue assay
Procedure, shortened: (§1)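 Plant pathogen strains from CGMCC, maintained on potato dextrose agar; inocula from broth cultures grown 25 °C for 48 h, final suspension 1 × 10^4 hyphae/mL. Samples from 10 mg/mL DMSO stock, serially diluted, in triplicate, with alamar blue indicator; incubated 28 °C for 48 h, fluorescence read at Ex/Em 544/590 nm. Inhibition rate plotted against concentration to give IC50 and MIC; NCCLS-based method.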

Fusarium graminearum = test: Antifungal activity against Gibberella zeae by Almar blue assay; procedure, shortened: as §1
Verticillium albo-atrum = test: Antifungal activity against Verticillium albo-atrum by Almar blue assay; procedure, shortened: as §1

| SMILES | IC50 (Fusarium culmorum) [µM] | MIC (Fusarium culmorum) [µM] | IC50 (Fusarium graminearum) [µM] | MIC (Fusarium graminearum) [µM] | IC50 (Verticillium albo-atrum) [µM] | MIC (Verticillium albo-atrum) [µM] |
| --- | --- | --- | --- | --- | --- | --- |
| COc1c(Cl)c(C)c(Cl)c(O)c1C1NC(=O)c2c(O)cc(O)c(CC=C(C)C)c21 (racemic) [PESTALACHLORIDE A] | 0.89 | 7.2 (≈ 3.16 µg/mL) | 54.4 | 114 (≈ 50.1 µg/mL) | 58.3 | 114 (≈ 50.1 µg/mL) |
| COc1c(Cl)c(C)c(Cl)c2c1[C@H]1c3c(C=O)c(O)cc(O)c3C[C@@H]1C(C)(C)O2 (racemic) [PESTALACHLORIDE C] | > 118 | > 237 | > 118 | > 237 | > 118 | > 237 |
| CC(C)=CCc1c(O)cc(O)c2c1C(=O)c1c(O)c(Cl)c(C)c(Cl)c1OC2 [PESTALACHLORIDE B] | 4.7 | 49 (≈ 20.1 µg/mL) | 1.1 | 12.2 (≈ 4.99 µg/mL) | 7.9 | 12.2 (≈ 4.99 µg/mL) |

Reference: ChEMBL document CHEMBL1139409, “Pestalachlorides A-C, antifungal metabolites from the plant endophytic fungus Pestalotiopsis adusta” (Bioorg Med Chem, 2008)
